Reference: ChEMBL document CHEMBL1124155, “Synthesis and dopamine agonist and antagonist effects of (R)-(-)- and (S)-(+)-11-hydroxy-N-n-propylnoraporphine” (J Med Chem, 1988)

How the values were obtained:
[1] = test system: Rattus norvegicus; assay: Stereotyped behavior in rat induced by Aporphines after ip administration at 1.0 mg/kg dose; assay type: functional; conditions: route intraperitoneal
Outline: (§1)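 Aporphine given ip to rats (doses 0.3–3.0 mg/kg; saline as 0). Stereotyped behavior rated every 10 min for 1 h. Mean stereotypy score, maximum 18.0, ± SEM, N = 6. Student's t test, p < 0.05.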

[2] = test system: Rattus norvegicus; assay: Effect (3 mg/kg) on motor arousal induced by apomorphine; assay type: functional
Outline: (§2)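 Rats received test enantiomer ip immediately before apomorphine (0.3 mg/kg). They were then placed in a microcomputer-controlled electronic activity monitor for 1 h. Read-out was activity counts per hour, mean ± SEM, N = 6. Comparison was against a saline + apomorphine control by Student's t test.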

[3] = test system: Rattus norvegicus; assay: Stereotyped behavior in rat induced by Aporphines after ip administration at 3.0 mg/kg dose; assay type: functional; conditions: route intraperitoneal; outline: as §1
[4] = test system: Rattus norvegicus; assay: Effect (3 mg/kg) on motor arousal induced by apomorphine (0.3 mg/kg) expressed as percent control; assay type: functional; outline: as §2
[5] = test system: Rattus norvegicus; assay: Stereotyped behavior in rat induced by Aporphines after ip administration at 0 mg/kg dose; assay type: functional; conditions: route intraperitoneal; outline: as §1
[6] = test system: Rattus norvegicus; assay: Stereotyped behavior in rat induced by Aporphines after ip administration at 0.3 mg/kg dose; assay type: functional; conditions: route intraperitoneal; outline: as §1
[7] = biological target: D(2) dopamine receptor (Rattus norvegicus, UniProt P61169); assay: Binding affinity against Dopamine receptor D2 from rat brain corpus striatal preparations using [3H]spiperone
Sequence of D(2) dopamine receptor (P61169 whole entry): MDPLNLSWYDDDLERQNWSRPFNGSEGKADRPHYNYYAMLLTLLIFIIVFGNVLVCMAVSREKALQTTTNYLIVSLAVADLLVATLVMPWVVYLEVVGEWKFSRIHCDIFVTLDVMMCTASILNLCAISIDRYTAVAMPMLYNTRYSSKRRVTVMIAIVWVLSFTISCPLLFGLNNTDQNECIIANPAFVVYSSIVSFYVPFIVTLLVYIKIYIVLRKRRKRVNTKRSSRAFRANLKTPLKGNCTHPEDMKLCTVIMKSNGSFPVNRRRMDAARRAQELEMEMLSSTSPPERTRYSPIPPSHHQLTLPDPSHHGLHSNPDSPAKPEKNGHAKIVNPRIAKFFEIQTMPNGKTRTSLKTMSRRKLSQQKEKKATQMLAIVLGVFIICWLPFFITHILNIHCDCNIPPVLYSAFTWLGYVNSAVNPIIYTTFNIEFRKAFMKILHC

[8] = biological target: Dopamine receptor; assay: Binding affinity against dopamine agonist sites from rat brain corpus striatal preparations using [3H]ADTN
[9] = biological target: D(1A) dopamine receptor (Rattus norvegicus, UniProt P18901); assay: Binding affinity against Dopamine receptor D1 from rat brain corpus striatal preparations using [3H]SCH-23390
Sequence of D(1A) dopamine receptor (P18901 whole entry): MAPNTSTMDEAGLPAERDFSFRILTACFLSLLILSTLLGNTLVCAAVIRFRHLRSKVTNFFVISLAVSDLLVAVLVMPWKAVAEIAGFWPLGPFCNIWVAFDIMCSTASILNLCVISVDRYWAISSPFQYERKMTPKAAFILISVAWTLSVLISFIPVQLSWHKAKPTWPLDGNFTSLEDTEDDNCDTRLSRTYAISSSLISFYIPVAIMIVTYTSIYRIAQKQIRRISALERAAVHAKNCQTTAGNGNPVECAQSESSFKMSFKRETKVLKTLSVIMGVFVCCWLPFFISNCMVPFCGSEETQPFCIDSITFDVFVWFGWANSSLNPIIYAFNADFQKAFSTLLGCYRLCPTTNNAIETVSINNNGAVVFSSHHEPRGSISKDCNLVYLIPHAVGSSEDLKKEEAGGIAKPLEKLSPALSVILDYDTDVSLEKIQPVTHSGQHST

[10] = test system: Rattus norvegicus; assay: Effect (1 mg/kg) on motor arousal induced by apomorphine (0.3 mg/kg); assay type: functional; outline: as §2
[11] = test system: Rattus norvegicus; assay: Effect (1 mg/kg) on motor arousal induced by apomorphine (0.3 mg/kg) expressed as percent control; assay type: functional; outline: as §2
[12] = test system: Rattus norvegicus; assay: Effect (3 mg/kg) on motor arousal induced by apomorphine (0.3 mg/kg); assay type: functional; outline: as §2
[13] = test system: Rattus norvegicus; assay: Effect (10 mg/kg) on motor arousal induced by apomorphine (0.3 mg/kg) expressed as percent control; assay type: functional; outline: as §2
[14] = test system: Rattus norvegicus; assay: Effect on motor arousal induced by apomorphine (0.3 mg/kg) expressed as percent control; assay type: functional; outline: as §2
[15] = test system: Rattus norvegicus; assay: Effect (0.3 mg/kg) on motor arousal induced by apomorphine; assay type: functional; outline: as §2

CCCN1CCc2cccc3c2[C@H]1Cc1cccc(O)c1-3
Activity [1]: 9.5
Activity [2]: 764
Activity [3]: 13.8
Control [4]: 151%
Activity [5]: 0.8
Activity [6]: 5.7

CCCN1CCc2cccc3c2[C@@H]1Cc1ccccc1-3
Ki [7]: 115 nM
Ki [8]: 278 nM
Ki [9]: 1340 nM

CCCN1CCc2cccc3c2[C@@H]1Cc1cccc(O)c1-3
Activity [10]: 410
Activity [1]: 1.7
Control [11]: 81%
Activity [12]: 218
Activity [3]: 1.3
Control [4]: 43%
Activity [5]: 0.8
Control [13]: 21%
Activity [6]: 0.6

CCCN1CCc2cccc3c2[C@H]1Cc1ccccc1-3
Ki [7]: 2.4 nM
Ki [8]: 1.1 nM
Ki [9]: 340 nM

CN1CCc2cccc3c2[C@H]1Cc1ccc(O)c(O)c1-3 [APOMORPHINE]
Activity [1]: 12.7
Activity [3]: 17.5
Activity [5]: 0.8
Control [14]: 100%
Activity [15]: 505
Activity [6]: 9.7
